Experimental data of several laboratories.
Each line is one published result; the experiments were not run side by side.
Target: Phosphatidylinositol 4,5-bisphosphate 3-kinase catalytic subunit delta isoform (PIK3CD, Homo sapiens, UniProt O00329)
Sequence (O00329 1-1044, as in one of the studies): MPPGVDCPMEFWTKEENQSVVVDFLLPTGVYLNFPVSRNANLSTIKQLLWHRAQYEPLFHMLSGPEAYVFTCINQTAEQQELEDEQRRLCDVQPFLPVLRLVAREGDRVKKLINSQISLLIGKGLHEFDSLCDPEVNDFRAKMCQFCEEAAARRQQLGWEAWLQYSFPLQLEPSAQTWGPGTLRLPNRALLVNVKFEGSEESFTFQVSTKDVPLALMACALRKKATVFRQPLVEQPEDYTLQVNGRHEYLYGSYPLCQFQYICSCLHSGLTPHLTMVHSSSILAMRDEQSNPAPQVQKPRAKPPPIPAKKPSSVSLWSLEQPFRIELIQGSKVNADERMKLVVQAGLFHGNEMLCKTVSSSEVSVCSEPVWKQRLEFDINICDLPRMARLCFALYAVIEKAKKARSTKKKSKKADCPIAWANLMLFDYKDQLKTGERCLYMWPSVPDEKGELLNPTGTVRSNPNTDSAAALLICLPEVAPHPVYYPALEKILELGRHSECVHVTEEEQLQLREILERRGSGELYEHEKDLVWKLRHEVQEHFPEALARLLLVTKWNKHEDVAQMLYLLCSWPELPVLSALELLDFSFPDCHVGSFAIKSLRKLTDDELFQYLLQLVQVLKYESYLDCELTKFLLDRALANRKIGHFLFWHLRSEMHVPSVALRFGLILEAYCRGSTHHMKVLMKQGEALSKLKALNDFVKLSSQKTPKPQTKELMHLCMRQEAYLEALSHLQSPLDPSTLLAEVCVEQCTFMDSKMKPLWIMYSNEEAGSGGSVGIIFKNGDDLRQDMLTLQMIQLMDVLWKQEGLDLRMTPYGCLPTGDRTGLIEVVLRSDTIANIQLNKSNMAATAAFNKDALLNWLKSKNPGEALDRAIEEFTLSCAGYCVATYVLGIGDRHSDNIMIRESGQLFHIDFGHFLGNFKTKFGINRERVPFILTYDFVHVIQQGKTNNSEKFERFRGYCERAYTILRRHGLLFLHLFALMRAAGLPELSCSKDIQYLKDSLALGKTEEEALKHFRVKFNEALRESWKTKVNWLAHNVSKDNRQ

CS(=O)(=O)Nc1cc(-c2ccc3ncnc(Nc4ccc(F)c(Cl)c4)c3c2)cnc1Cl — inhibition (enzyme activity, inhibitor, FRET; 10 µM): 90 to 100%
Nc1ncnc2occ(-c3ccc(NC(=O)Nc4cc(C(F)(F)F)ccc4F)cc3)c12 — remaining signal (cell-free assay, inhibitor; 20 µM): 69%
CC(C)(O)c1cncc(-c2nc3ccc(F)cc3n2C2CC2)c1 — remaining binding (cell-free assay, competition with immobilised ligand; 1 µM): 100%
O=C(CSc1nc2nccnc2c(=O)n1CCc1ccccc1)Nc1ccccc1 — inhibition (enzyme activity, inhibitor; 10 µM): < 20%
CO[C@@H](C)c1c(Nc2ccc([C@@H](N(C)C(=O)C3CCS(=O)(=O)CC3)C(F)(F)F)cc2)cnc2cc(Cl)nn12 — remaining binding (cell-free assay, competition with immobilised ligand; 1 µM): 87%
CN(CCCC(F)(F)F)c1nccc(-c2cnn3ncccc23)n1 — remaining binding (binding; 1 µM): 100%
Cc1ccc(C(=O)Nc2ccc(CN3CCN(C)CC3)c(C(F)(F)F)c2)cc1C#Cc1cnc2cccnn12 — remaining activity (enzyme activity, inhibitor; 23.5 nM): 83%
CC(C)CCn1c(SCC(=O)Nc2ccccc2C(F)(F)F)nc2nccnc2c1=O — inhibition (enzyme activity, inhibitor; 10 µM): < 20%
Cc1ccc(C(=O)NCc2ccsc2)cc1C#Cc1cn(C(C)C)c2ncnc(N)c12 — activity vs control (enzyme activity, inhibitor; 1 µM): 98%
